Here are results for 36 compounds from ChEMBL document CHEMBL1145607, “Design, synthesis and evaluation of 2-phenyl-1H-benzo[d]imidazole-4,7-diones as vascular smooth muscle cell proliferation inhibitors” (Bioorg Med Chem Lett, 2008).

The nature of experiment [1]: Antiproliferative activity against PDGF-induced rat aortic VSMC by colorimetric assay. The class given is functional, tissue-based. The settings on record: Aorta. A digest of the protocol:
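Rat aortic SMCs stimulated with PDGF; inhibition of proliferation read by a colorimetric assay; IC50 values determined by comparison to mycophenolic acid as standard agent.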

Experiment [2] can be described thus: Down-regulation of cyclin A protein expression in rat aortic VSMC at 1 ug/ml after 48 hrs by Western blot. Type of experiment: functional, tissue-based. Conditions: Aorta. A digest of the protocol: (§1)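 Total cell lysates from cultured SMCs treated with 1 µg/mL for 48 h; PCNA, cyclin A, cyclin D1, pRb (also cdk 2) probed by Western blot.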
On the technique in general: In western blotting, separated proteins are transferred to a membrane and probed.

Experiment [3] deals with RAC-alpha serine/threonine-protein kinase (Rattus norvegicus) (UniProt P47196). Briefly: Inhibition of Akt phosphorylation in rat aortic VSMC at 1 ug/ml after 1 hr. The settings on record: Aorta. The class given is tissue-based. A digest of the protocol: (§2)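 Cultured SMCs exposed to test agent for 1 h; phosphorylated ERK and phosphorylated Akt examined by Western blot.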

Experiment [4] relates to VSMC. Kind of experiment: Antiproliferative activity against PDGF-induced rat aortic VSMC assessed as cell density at 1 ug/ml after 48 hrs by phase-contrast microscope. The class given is functional, cell-based. A digest of the protocol:
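Cultured rat aortic SMCs exposed to 1 µg/mL test agent or DMSO vehicle alone for 48 h; cell density judged by observation and photography under a phase-contrast microscope.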

A short description of experiment [5]: Cell cycle arrest in rat aortic VSMC assessed as DNA accumulation at S phase at 1 ug/ml after 48 hrs relative to control. Type of experiment: functional, cell-based. A digest of the protocol: (§3)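 Cultured SMCs treated with 1 µg/mL for 48 h alongside a vehicle-treated control; DNA content per cell-cycle phase analysed by flow cytometry.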
Experiment [6] is described as follows: Cell cycle arrest in rat aortic VSMC assessed as DNA accumulation at G0/G1 phase at 1 ug/ml after 48 hrs relative to control. The class given is functional, cell-based. A digest of the protocol:
as §3

The nature of experiment [7]: Cell cycle arrest in rat aortic VSMC assessed as DNA accumulation at G2/M phase at 1 ug/ml after 48 hrs relative to control. Type of experiment: functional, cell-based. The gist of the method:
as §3

A further experiment is filed under the species Rattus norvegicus. Briefly: Inhibition of ERK phosphorylation in rat aortic VSMC at 1 ug/ml after 1 hr. Type of experiment: tissue-based. The settings on record: Aorta. A digest of the protocol: as §2
Experiment [8] concerns VSMC. Briefly: Effect on pRb protein expression in rat aortic VSMC at 1 ug/ml after 48 hrs by Western blot. Conditions: Aorta. Type of experiment: functional, tissue-based. A digest of the protocol: as §1
Experiment [9] relates to VSMC. Briefly: Effect on cyclin D1 protein expression in rat aortic VSMC at 1 ug/ml after 48 hrs by Western blot. The class given is functional, tissue-based. Conditions: Aorta. A digest of the protocol: as §1
Experiment [10] in a line: Down-regulation of PCNA protein expression in rat aortic VSMC at 1 ug/ml after 48 hrs by Western blot. Type of experiment: functional, tissue-based. Conditions: Aorta. The gist of the method:
as §1

Activity calls are given as the source filed them. The rule behind the calls is not given here.

RAC-alpha serine/threonine-protein kinase (Rattus norvegicus), sequence (P47196 whole entry): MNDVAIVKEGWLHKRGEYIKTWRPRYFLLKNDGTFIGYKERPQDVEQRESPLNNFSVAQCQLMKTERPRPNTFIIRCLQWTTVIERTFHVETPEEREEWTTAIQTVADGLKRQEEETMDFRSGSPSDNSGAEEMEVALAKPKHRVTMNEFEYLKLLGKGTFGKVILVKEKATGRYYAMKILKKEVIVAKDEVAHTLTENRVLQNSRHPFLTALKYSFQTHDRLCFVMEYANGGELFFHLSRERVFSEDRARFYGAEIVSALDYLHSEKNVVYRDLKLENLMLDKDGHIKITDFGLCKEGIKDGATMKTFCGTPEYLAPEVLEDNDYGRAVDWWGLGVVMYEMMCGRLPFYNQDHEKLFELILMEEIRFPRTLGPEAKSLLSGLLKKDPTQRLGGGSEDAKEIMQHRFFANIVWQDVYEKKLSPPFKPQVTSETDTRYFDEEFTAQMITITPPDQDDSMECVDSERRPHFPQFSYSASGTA

The compound `O=C1C(Cl)=C(Nc2ccc(F)cc2)C(=O)c2[nH]c(-c3ccncc3)nc21` gave an IC50 in experiment [1] of 50 µM.

The compound `CCc1ccc(SC2=C(Cl)C(=O)c3nc(-c4ccccn4)[nH]c3C2=O)cc1` came in with a half-maximal inhibitory concentration (IC50) in [1] of 7 µM.

Compound `Cc1ccc(SC2=C(Cl)C(=O)c3nc(-c4ccccc4)[nH]c3C2=O)cc1` returned an IC50 in experiment [1] of 1 µM.

Compound `O=C1C(Cl)=C(Nc2ccc(C(F)(F)F)cc2)C(=O)c2[nH]c(-c3ccccc3)nc21` had an IC50 in experiment [1] of 9.4 µM.

As to `COc1ccc(SC2=C(Cl)C(=O)c3nc(-c4ccccc4)[nH]c3C2=O)cc1`, the result (in experiment [2]; in experiment [3]; in the experiment with VSMC [4]; in the experiment filed under Rattus norvegicus; with VSMC [8]; in the experiment on VSMC [9]) was Active. Also, the outcome in [10] was Active. Also, in [1], the IC50 amounted to 1 µM. Further, the Activity in [5] was found to be 22.4%; in [6], 59.6%; in experiment [7], 8%.

Regarding `O=C1C(Cl)=C(Nc2ccccc2)C(=O)c2[nH]c(-c3ccccc3)nc21`, the IC50 in experiment [1] was found to be 4 µM. That is a single-digit micromolar value.

For the compound `COc1c(C)c2c(c(O)c1C/C=C(\C)CCC(=O)O)C(=O)OC2` [MYCOPHENOLIC ACID], the IC50 in experiment [1] turned out to be 1 µM.

In [1], `CCc1ccc(NC2=C(Cl)C(=O)c3nc(-c4ccccc4)[nH]c3C2=O)cc1` returned an IC50 of 10.7 µM.

For the compound `O=C1C(Cl)=C(Nc2ccc(Br)cc2)C(=O)c2[nH]c(-c3cccnc3)nc21`, in experiment [1], it took 50 µM to reach half-maximal inhibition (IC50).

Compound `COc1ccc(NC2=C(Cl)C(=O)c3nc(-c4ccncc4)[nH]c3C2=O)cc1` registered an IC50 in experiment [1] of 50 µM.

Consider `O=C1C(Cl)=C(Nc2ccc(Cl)cc2)C(=O)c2[nH]c(-c3ccncc3)nc21`, for which, in experiment [1], the concentration for half-maximal inhibition (IC50) came out at 25 µM.

The compound `O=C1C(Cl)=C(Sc2ccc(Br)cc2)C(=O)c2[nH]c(-c3ccccn3)nc21` showed an IC50 in experiment [1] of 12 µM. Compared with the last compound, the IC50 is about 2.1-fold lower.

Consider `O=C1C(Cl)=C(Sc2ccc(Br)cc2)C(=O)c2[nH]c(-c3ccccc3)nc21`, for which, in experiment [1], the IC50 amounted to 1.5 µM.

Consider `COc1ccc(NC2=C(Cl)C(=O)c3nc(-c4ccccc4)[nH]c3C2=O)cc1`, for which inhibition in experiment [1] was half-maximal at 2 µM (IC50). The IC50 values of the last two compounds are within 1.5-fold of each other.

Compound `O=C1C(Cl)=C(Nc2ccc(Cl)cc2)C(=O)c2[nH]c(-c3cccnc3)nc21` yielded a half-maximal inhibitory concentration (IC50) in experiment [1] of 20 µM.

In [1], `O=C1C(Cl)=C(Nc2ccc(OC(F)(F)F)cc2)C(=O)c2[nH]c(-c3ccccc3)nc21` yielded an IC50 of 1.5 µM.

Consider `O=C1C(Cl)=C(Nc2ccc(Cl)cc2)C(=O)c2[nH]c(-c3ccccc3)nc21`, for which the concentration for half-maximal inhibition (IC50) in experiment [1] was 5.3 µM.

For `CCOc1ccc(NC2=C(Cl)C(=O)c3nc(-c4ccccc4)[nH]c3C2=O)cc1`, the IC50 in experiment [1] was determined as 50 µM.

With `Cc1ccc(SC2=C(Cl)C(=O)c3nc(-c4ccccn4)[nH]c3C2=O)cc1`, in [1], half-maximal inhibition (IC50) was put at 2.5 µM.

In turn, `O=C1C(Cl)=C(Sc2ccccc2)C(=O)c2[nH]c(-c3ccccc3)nc21` gave a 50% inhibitory concentration (IC50) in experiment [1] of 1.5 µM.

For `Cc1ccc(NC2=C(Cl)C(=O)c3nc(-c4ccccn4)[nH]c3C2=O)cc1`, the IC50 in experiment [1] was 50 µM.

As to `COc1ccc(NC2=C(Cl)C(=O)c3nc(-c4cccnc4)[nH]c3C2=O)cc1`, it took 42 µM to reach half-maximal inhibition in experiment [1] (IC50).

For the compound `O=C1C(Cl)=C(Sc2ccc(O)cc2)C(=O)c2[nH]c(-c3ccccc3)nc21`, the IC50 in experiment [1] was 2 µM.

In experiment [1], `O=C1C(Cl)=C(Nc2ccc(OC(F)(F)F)cc2)C(=O)c2[nH]c(-c3ccccn3)nc21` came in with an IC50 of 20 µM.

Take `Cc1cccc(SC2=C(Cl)C(=O)c3nc(-c4ccccc4)[nH]c3C2=O)c1`: it took 2 µM to reach half-maximal inhibition in experiment [1] (IC50).

In turn, `COc1ccc(SC2=C(Cl)C(=O)c3nc(-c4ccccn4)[nH]c3C2=O)cc1` gave an IC50 in [1] of 4.2 µM.

The compound `COc1ccc(NC2=C(Cl)C(=O)c3nc(-c4ccccn4)[nH]c3C2=O)cc1` gave an IC50 in [1] of 20 µM.

`O=C1C(Cl)=C(Nc2ccc(Br)cc2)C(=O)c2[nH]c(-c3ccncc3)nc21` yielded an IC50 in [1] of 100 µM. This IC50 is about 5-fold higher than that of the compound before.

With `O=C1C(Cl)=C(Nc2ccc(F)cc2)C(=O)c2[nH]c(-c3cccnc3)nc21`, the IC50 in [1] worked out at 21 µM. This IC50 is about 4.8-fold lower than that of the compound before.

As to `O=C1C(Cl)=C(Nc2ccc(Cl)cc2)C(=O)c2[nH]c(-c3ccccn3)nc21`, in experiment [1], the IC50 came out at 12.1 µM.

With `O=C1C(Cl)=C(Sc2ccc(Cl)cc2)C(=O)c2[nH]c(-c3ccccn3)nc21`, half-maximal inhibition in experiment [1] (IC50) was put at 4 µM. This IC50 is about 3-fold lower than that of the compound before.

`O=C1C(Cl)=C(Nc2ccc(F)cc2)C(=O)c2[nH]c(-c3ccccn3)nc21` yielded a concentration for half-maximal inhibition (IC50) in [1] of 9.4 µM.

On to `O=C1C(Cl)=C(Nc2ccc(C(F)(F)F)cc2)C(=O)c2[nH]c(-c3ccccn3)nc21`, for which the 50% inhibitory concentration (IC50) in experiment [1] is 1 µM.

For `Cc1ccc(NC2=C(Cl)C(=O)c3nc(-c4ccccc4)[nH]c3C2=O)cc1C`, in experiment [1], half-maximal inhibition (IC50) was put at 3 µM. This IC50 is about 3-fold higher than that of the compound before.

Regarding `Cc1ccc(NC2=C(Cl)C(=O)c3nc(-c4ccccc4)[nH]c3C2=O)cc1`, it took 3 µM to reach half-maximal inhibition in experiment [1] (IC50).

On to `O=C1C(Cl)=C(Nc2ccc(Br)cc2)C(=O)c2[nH]c(-c3ccccn3)nc21`, for which half-maximal inhibition in [1] (IC50) required 6.5 µM.

By IC50 is commonly meant the point on the concentration scale where inhibition reaches its midpoint. Read a low IC50 as higher potency.
